The list is not random: actives were taken first. Their share in the collection is about 29%.
tolC growth inh: growth inhibitors of E. coli tolC mutant, primary screen, strain BW25113 ΔtolC::kan, 384-well. OD615. growth inhibition, % at 10 µM (by protocol). 65,000 tested, 2.2% active;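 active = growth inhibition at or above a cutoff equal to the mean over every tested compound plus 3 SD, cut at about 60% in these data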;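 note: growth measured after 20 h incubation at 37 °C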
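Test system: tolC-deleted E. coli BW25113; medium: LB with kanamycin 50 µg/mL; compound: single-point testing at 10 µM; incubation: 20 h compound exposure of bacteria at 37 °C; signal: OD at 615 nm; evaluation: growth inhibition in percent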
CYP2C9 inh: blockers of cytochrome P450 2C9 activity – biochemical, luminescence, ADME assay, primary screen; 96,000 tested, 20% active; AID 777, 2007; inhibition, % at 5 µM; P11712; CYP2C9 Supersomes, luciferin-H conversion;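 active = blocking of liver enzyme CYP2C9 beyond about 50% at 5 µM, limit read from the data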
Ecoli WT expand: growth inhibitors of wild-type E. coli, primary screen, strain BW25113, expanded library, OD600 | OD600 absorbance | growth inhibition, % at 100 µM | 98,000 tested, 0.15% active | AID 710, 2007;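 active = growth inhibition above about 50% at one test dose, limit read from the data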;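 note: growth measured after 20 h incubation at 37 °C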
CYP2C9 act: human CYP2C9 activators, primary screen, biochemical, luminescence; activation factor at 5 µM; recombinant CYP2C9, luciferin-H conversion; stronger effect = higher value; factor 1 = untreated enzyme, 0 = blocked; 96,000 tested, 1.4% active;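 active = activation factor of 2 or more for CYP2C9 at a 5 µM dose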
CYP2C19 inhib: blockers of cytochrome P450 2C19 activity – biochemical, luminescence, ADME assay, primary screen; P33261; CYP2C19 Supersomes, luciferin-H EGE luminescence, 30 min; inhibition, % at 5 µM; 96,000 tested, 21% active;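 active = CYP2C19 inhibition above a set limit at 5 µM in the primary screen, cut at about 50% in these data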
Target sequence (P33261 whole entry, looked up): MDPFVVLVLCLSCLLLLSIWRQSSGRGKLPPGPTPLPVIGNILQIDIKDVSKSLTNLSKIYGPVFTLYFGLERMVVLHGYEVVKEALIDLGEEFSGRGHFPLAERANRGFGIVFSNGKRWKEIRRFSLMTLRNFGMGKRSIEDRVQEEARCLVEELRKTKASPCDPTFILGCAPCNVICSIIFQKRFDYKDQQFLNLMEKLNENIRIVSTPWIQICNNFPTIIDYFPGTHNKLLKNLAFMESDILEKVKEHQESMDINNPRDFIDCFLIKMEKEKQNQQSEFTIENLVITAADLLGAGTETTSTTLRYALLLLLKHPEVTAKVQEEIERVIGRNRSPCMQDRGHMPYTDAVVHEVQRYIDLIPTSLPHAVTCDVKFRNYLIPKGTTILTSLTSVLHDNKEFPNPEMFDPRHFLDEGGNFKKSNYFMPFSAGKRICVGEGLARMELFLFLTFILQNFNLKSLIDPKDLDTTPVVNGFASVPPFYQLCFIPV
CYP2C19 activ: human CYP2C19 activators, primary screen, biochemical, luminescence; Cytochrome P450 2C19 (Homo sapiens), P33261; recombinant CYP2C19, luciferin-H EGE luminescence; stronger effect = higher value; 0 = fully inhibited enzyme, 1 = untreated enzyme; activation factor at 5 µM; 96,000 tested, under 10 active; AID 1025, 2008;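 active = activation factor of at least 2 at 5 µM in the primary screen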
Each line names hits and unclear results; the compound was inactive in the other large screens.

CCOC(=O)CSc1nnc(Cn2nnc(-c3ccccc3)n2)n1CC	none
COc1cc(N2CN=c3s/c(=C\c4ccccn4)c(=O)n3C2)cc(OC)c1OC	CYP2C9 inh 56.4
CCCCCNc1nc(NCCCO)c(C#N)c2c1CN(C)CC2	CYP2C9 inh 54 (no result: tolC growth inh)
Cc1cc2c(cc1C)-c1nnnn1C(C)(C)C2	CYP2C19 inhib 59.4
O=C(Cc1c(C(=O)O)[nH]c2ccccc12)NCCN1CCN(c2ccccc2F)CC1	none
O=S(=O)(c1ccc(Br)s1)n1cccn1	none
Cc1cccc(C)c1N1CCN(S(=O)(=O)c2ccc(F)cc2)CC1	CYP2C9 inh 93, CYP2C19 inhib 97
Cc1c(N/C=C/C(=O)c2cccs2)c(=O)n(-c2ccccc2)n1C	none
COc1ccc(OC)c(NC(=O)CSc2nnc(CNC(=O)COc3ccc(Cl)cc3)o2)c1	CYP2C19 inhib 61
CC1CCN(c2nc3ccc(C(=O)N4CCN(Cc5ccc6c(c5)OCO6)CC4)cc3s2)CC1	CYP2C9 inh 90.0, CYP2C19 inhib 94.1 (no result: tolC growth inh)
Cc1sc2ncn(CCn3cnc4sc(C)c(C)c4c3=O)c(=O)c2c1C	CYP2C9 inh 74.5, CYP2C19 inhib 86.3
O=S(=O)(c1cc(Cl)ccc1Cl)N1CCN(Cc2ccc3c(c2)OCO3)CC1	CYP2C19 inhib 50
Cc1ccc(Cn2nc(C)c(NC(=O)c3cc(-c4ccc5c(c4)OCO5)on3)c2C)cc1	CYP2C9 inh 53
COc1ccc(Cl)cc1C(=O)NC(=S)Nc1cc(-c2nc3ccccc3[nH]2)ccc1C	none (no result: tolC growth inh, CYP2C9 inh, CYP2C9 act, CYP2C19 inhib, CYP2C19 activ)
CC1=NC(C)Cc2ccccc21 (stereo not given)	none
COc1ccc(-c2nc3nc(C)cc(C)n3n2)cc1	none
O=C(NCc1cccnc1)c1cccc(Cl)c1	CYP2C19 inhib 73
Cc1ccc(C(=O)Nc2ccc(S(=O)(=O)NCc3ccco3)cc2)cc1	none (no result: tolC growth inh)
O=C(NC1=NCCS1)c1ccc(-c2ccc(Cl)cc2)o1	none
O=C(CCS(=O)(=O)Cc1ccccc1)NCC1CCCO1 (stereo not given)	none
CCOC(=O)c1ccccc1NC(=O)c1ccccc1N(C)S(C)(=O)=O	CYP2C19 inhib 76
C=CCN1C(=O)C(Cc2ccc(C)cc2)S/C1=N/N=C/c1ccco1 (stereo not given)	none (no result: tolC growth inh)
Cc1noc(C)c1CSc1nc2ccccc2nc1NS(=O)(=O)c1ccc(Cl)cc1	CYP2C9 inh 87
CCOC(=O)C(C(=O)NCc1cccc(OC)c1)c1ncc(C(F)(F)F)cc1Cl (stereo not given)	none (no result: tolC growth inh)
CN1C(=O)C(O)(CC(=O)c2ccc(F)cc2)c2cc(Br)ccc21 (stereo not given)	CYP2C19 inhib 79
CCOC(=O)c1sc(=S)sc1SCc1cccc(C(F)(F)F)c1	CYP2C9 inh 96.6, CYP2C19 inhib 53.3 (no result: tolC growth inh)
CCOc1ccccc1NC1=C(Cl)C(=O)N(Cc2ccccc2)C1=O	CYP2C9 inh 70, CYP2C19 inhib 52 (no result: tolC growth inh)
Cc1cccc(-c2nnc(-c3cccc(NC(=O)Cc4cccs4)c3)o2)c1	CYP2C9 inh 65, CYP2C19 inhib 72 (no result: tolC growth inh)
COc1ccc(C2N(C(=O)c3ccccc3)CCN2C(=O)c2ccc(C)cc2)cc1 (stereo not given)	none (no result: tolC growth inh)
COc1ccc(N2CCN(CC(=O)Nc3nc4c(s3)CC(C)CC4)CC2)cc1 (stereo not given)	tolC growth inh 100.0, CYP2C9 inh 57.1
CCc1nc(SCC(=O)Nc2cc(C)on2)c2c(C)c(C)sc2n1	none
O=C(CN(C(=O)CNC(=O)c1ccco1)c1ccc2c(c1)OCO2)NC1CCCCC1	CYP2C9 inh 95.3, CYP2C19 inhib 73.2
Cc1ccc(C)n1-c1sccc1C(=O)O	none (no result: tolC growth inh)
COC(=O)c1ccc(OCC(=O)c2ccc(O)cc2O)cc1	none
CCn1c(-c2ccc(N(C)C)cc2)nc2ccccc21	none
COC(=O)c1cnn(C(=O)c2cc(OC)ccc2Br)c1N	CYP2C9 act 2
COc1ccc(C2(C(=O)NCC3CCCO3)CCOCC2)cc1 (stereo not given)	none
O=C(c1ccco1)N1CCC(c2nc(-c3ccccc3Cl)no2)CC1	CYP2C9 inh 57
Cc1c(C(=O)OCCOc2ccccc2)[nH]c2c1C(=O)CCC2	tolC growth inh 63, CYP2C9 inh 91, CYP2C19 inhib 91
CSCc1cc(N2CCOCC2)nc(SCc2ccc(Cl)c(Cl)c2)n1	CYP2C19 inhib 52.6 (no result: tolC growth inh)
CCOC(=O)N1N=C(c2ccccc2)CC1(O)C(F)(F)F (stereo not given)	none (no result: tolC growth inh)
Cc1ccc(/C=N/n2cnnc2)s1	none (no result: tolC growth inh)
COC(=O)c1sccc1NC(=O)c1cc(-c2ccc(C)cc2C)nc2ccccc12	CYP2C9 inh 59 (no result: tolC growth inh)
CCC(=O)N(Cc1cc(=O)[nH]c2ccccc12)c1cccc(C)c1	none
COC(=O)c1sccc1NC(=O)c1ccoc1C	none
COc1ccc(S(=O)(=O)N(CC(=O)NCc2ccco2)c2ccccc2)cc1	CYP2C19 inhib 56 (no result: tolC growth inh)
O=C(CSc1nnc(-c2ccc(Br)cc2)n1C1CCCCC1)N1CCCC1	none (no result: CYP2C9 inh, CYP2C9 act, CYP2C19 inhib, CYP2C19 activ)
COC(=O)c1ccc(C)c(NS(=O)(=O)c2ccc(OC)cc2)c1	CYP2C9 inh 70, CYP2C19 inhib 100
Cc1cccc(N2CCN(C(=O)CCc3nc4ccccc4[nH]3)CC2C)c1 (stereo not given)	CYP2C9 inh 56, CYP2C19 inhib 75 (no result: tolC growth inh)
CCNC(=O)/C(=C/c1ccc2c(c1)OCO2)NC(=O)c1ccc(Br)cc1	none (no result: tolC growth inh)
N#C/C(=C\c1ccc[nH]1)S(=O)(=O)c1ccccc1	CYP2C9 act 5.5
CCOC(=O)CSC1=C(C#N)C(C)C2=C(CCCC2=O)N1 (stereo not given)	CYP2C19 inhib 94
c1ccc(CNn2c(N3CCOCC3)nc3ccccc32)cc1	CYP2C19 inhib 70
CCC(C)C(NC=C1C(=O)OC(C)(C)OC1=O)C(=O)O (stereo not given)	none (no result: tolC growth inh)
Fc1ccc(CNc2ncnc3c2cnn3-c2ccccc2)cc1	CYP2C9 inh 58
Cc1cc(NC(=O)CSc2n[nH]c(-c3cccs3)n2)no1	none (no result: tolC growth inh)
Cc1ccc(-c2cc(C(=O)NCc3ccco3)c3ccccc3n2)o1	none
C=CCOC(=O)C1=C(C)NC(SCC(=O)OCC)=C(C#N)C1c1ccc(O)c(OC)c1 (stereo not given)	CYP2C9 inh 100, CYP2C19 inhib 99
COc1ccc(OC)c(NC(=O)CSc2nc3ccccc3c(=O)n2CCNC(C)=O)c1	none (no result: CYP2C9 inh, CYP2C9 act, CYP2C19 inhib, CYP2C19 activ)
CCOc1ccc(/C(O)=C2/C(=O)C(=O)N(c3nc(C)c(C)s3)C2c2ccco2)cc1 (stereo not given)	CYP2C9 inh 81.0
CCn1c(SCc2nc3ccccc3c(=O)[nH]2)nnc1-c1ccncc1	CYP2C19 inhib 93.8 (no result: tolC growth inh)
Clc1ccc(-c2nnc(CCc3ccccc3)o2)c(Cl)c1	none (no result: tolC growth inh)
CCOC(=O)Cc1csc(NS(C)(=O)=O)n1	none (no result: tolC growth inh)
Cc1ccc(S(=O)(=O)NC(C)CCc2ccccc2)cc1 (stereo not given)	none (no result: tolC growth inh)

Screening data: PubChem BioAssay, several laboratories
